In ChEMBL document CHEMBL2331170, “Synthesis and biological evaluation of novel pyranochalcone derivatives as a new class of microtubule stabilizing agents” (Eur J Med Chem, 2013):

Legend:
[1] = Cytotoxicity against human LO2 cells by MTT assay; format: cell-based; details: L02
Outline: (§1)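 Log-phase cells were diluted to 40,000–50,000 cells/mL in medium with 10% FBS, 2 mM glutamine and antibiotics (37 °C, 5% CO₂). They were seeded in 96-well plates and treated with a range of doses. MTT was added for 4 h, the formazan was dissolved in DMSO, and absorbance was read at 590 nm.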

A-375 = assay: Cytotoxicity against human A375 cells by MTT assay; format: functional, cell-based; outline: as §1
K562 = assay: Cytotoxicity against human K562 cells by MTT assay; format: functional, cell-based; outline: as §1
HepG2 = assay: Cytotoxicity against human HepG2 cells by MTT assay; format: functional, cell-based; outline: as §1
A2780 = assay: Cytotoxicity against taxol-resistant human A2780 cells by MTT assay; format: functional, cell-based
[2] = Cytotoxicity against human MCF7/ADR cells by MTT assay; format: functional, cell-based; details: NCI/ADR-RES
HCT-8 = assay: Cytotoxicity against taxol-resistant human HCT8 cells by MTT assay; format: functional, cell-based
DU-145 = assay: Cytotoxicity against human DU145 cells by MTT assay; format: functional, cell-based
[3] = Cytotoxicity against human A2780S cells by MTT assay; format: functional, cell-based; details: A2780
PC-3 = assay: Cytotoxicity against human PC3 cells by MTT assay; format: functional, cell-based
[4] = Cytotoxicity against human ES2 cells by MTT assay; format: functional, cell-based; details: ES-2
SK-OV-3 = assay: Cytotoxicity against human SKOV3 cells by MTT assay; format: functional, cell-based
SK-HEP1 = assay: Cytotoxicity against human SKHEP1 cells by MTT assay; format: functional, cell-based
MCF7 = assay: Cytotoxicity against human MCF7 cells by MTT assay; format: functional, cell-based
Bel-7402 = assay: Cytotoxicity against human Bel7402 cells by MTT assay; format: functional, cell-based
[5] = Cytotoxicity against human SPC-A1 cells by MTT assay; format: functional, cell-based; details: SPCA1
[6] = Cytotoxicity against human H460 cells by MTT assay; format: functional, cell-based; details: NCI-H460
NCI-H358 = assay: Cytotoxicity against human NCI-H358 cells by MTT assay; format: functional, cell-based
HT-29 = assay: Cytotoxicity against human HT-29 cells by MTT assay; format: functional, cell-based
[7] = Cytotoxicity against mouse C26 cells by MTT assay; format: functional, cell-based
HCT-15 = assay: Cytotoxicity against human HCT15 cells by MTT assay; format: functional, cell-based

Compound COc1ccc(/C=C/C(=O)c2ccc(OC)c3c2OC(C)(C)C=C3)cc1OCCN1CCCCC1 has an IC50 [1] of 9150 nM, an IC50 (A-375) of 3000 nM and an IC50 (K562) of 2080 nM. For the same compound, the IC50 (HepG2) was 4400 nM.
With COc1ccc(/C=C/C(=O)c2ccc(OC)c3c2OC(C)(C)C=C3)cc1OC(=O)c1ccc(Br)cc1 the IC50 [1] was 8400 nM, the IC50 (A-375) was 420 nM and the IC50 (K562) was 1110 nM. The IC50 (HepG2) was 680 nM.
For COc1ccc(/C=C/C(=O)c2ccc(OC)c3c2OC(C)(C)C=C3)cc1OC(=O)CCl, the IC50 [1] was greater than 10000 nM, the IC50 (A-375) was 450 nM and the IC50 (K562) was 400 nM. It also gave an IC50 (HepG2) of 120 nM.
Compound COc1ccc(/C=C/C(=O)c2ccc(OC)c3c2OC(C)(C)C=C3)cc1OC(=O)c1ccco1 has an IC50 [1] greater than 10000 nM, an IC50 (A-375) of 680 nM and an IC50 (K562) of 450 nM. The IC50 (HepG2) was 370 nM.
Compound COc1ccc(/C=C/C(=O)Oc2cc(/C=C/C(=O)c3ccc(OC)c4c3OC(C)(C)C=C4)ccc2OC)cc1 has an IC50 [1] of 18000 nM, an IC50 (A-375) of 2630 nM and an IC50 (K562) of 380 nM. It also gave an IC50 (HepG2) of 430 nM.
COc1ccc(/C=C/C(=O)c2ccc(OC)c3c2OC(C)(C)C=C3)cc1OCCN1CCOCC1 gave an IC50 [1] greater than 10000 nM, an IC50 (A-375) of 8200 nM and an IC50 (K562) of 8350 nM. The IC50 (HepG2) was greater than 10000 nM.
For COc1ccc(/C=C/C(=O)c2ccc(OC)c3c2OC(C)(C)C=C3)cc1OC(=O)Cc1cccc(C(F)(F)F)c1, the IC50 [1] was greater than 10000 nM, the IC50 (A-375) was 480 nM and the IC50 (K562) was 290 nM. The IC50 (HepG2) was 570 nM.
Work on COc1ccc(/C=C/C(=O)c2ccc(OC)c3c2OC(C)(C)C=C3)cc1OC(=O)Cc1ccc(Cl)c(Cl)c1 yielded an IC50 [1] greater than 10000 nM, an IC50 (A-375) of 700 nM and an IC50 (K562) of 430 nM. The IC50 (HepG2) was 600 nM.
With COc1ccc(/C=C/C(=O)c2ccc(OC)c3c2OC(C)(C)C=C3)cc1OC(=O)C(C)C the IC50 [1] was greater than 10000 nM, the IC50 (A-375) was 310 nM and the IC50 (K562) was 570 nM. For the same compound, the IC50 (HepG2) was 250 nM.
Work on COc1cc2c(c(OC)c1OC)-c1ccc(OC)c(=O)cc1[C@@H](NC(C)=O)CC2 [COLCHICINE] yielded an IC50 (A2780) greater than 20000 nM, an IC50 [2] of 3120 nM and an IC50 (HCT-8) of 11800 nM. For the same compound, the IC50 (DU-145) was 300 nM, the IC50 [3] was 20 nM and the IC50 (PC-3) was 40 nM. The IC50 [4] was 90 nM, the IC50 (SK-OV-3) was 120 nM and the IC50 (SK-HEP1) was 170 nM. It also gave an IC50 (MCF7) of 290 nM, an IC50 (Bel-7402) of 1310 nM and an IC50 [5] of 80000 nM. It also gave an IC50 [6] of 27000 nM, an IC50 (NCI-H358) of 20 nM and an IC50 (HT-29) of 20 nM. It also gave an IC50 [7] of 1720 nM and an IC50 (HCT-15) of 80 nM.
In the case of COc1ccc(/C=C/C(=O)c2ccc(OC)c3c2OC(C)(C)C=C3)cc1OS(=O)(=O)c1ccc(C)cc1, the IC50 [1] is reported as greater than 10000 nM, the IC50 (A-375) is reported as 2400 nM and the IC50 (K562) is reported as 7850 nM. The IC50 (HepG2) was 3600 nM.
Compound COc1ccc(/C=C/C(=O)c2ccc(OC)c3c2OC(C)(C)C=C3)cc1OCC=C(C)C has an IC50 [1] greater than 10000 nM, an IC50 (A-375) greater than 10000 nM and an IC50 (K562) greater than 10000 nM. The IC50 (HepG2) was greater than 10000 nM.
With COc1ccc(/C=C/C(=O)c2ccc(OC)c3c2OC(C)(C)C=C3)cc1OC(=O)C1CC1 the IC50 [1] was greater than 10000 nM, the IC50 (A-375) was 380 nM and the IC50 (K562) was 410 nM. The IC50 (HepG2) was 220 nM.
